Data: ChEMBL document CHEMBL1132388, “A ureido-thioisobutyric acid (GW9578) is a subtype-selective PPARalpha agonist with potent lipid-lowering activity” (J Med Chem, 1999)

Legend:
[1] = target: T1, Peroxisome proliferator-activated receptor delta (Mus musculus, UniProt P35396); assay: Compound was tested for its agonist activity against murine Peroxisome proliferator activated receptor delta-GAL4 chimeric receptor in transfected CV-1 cells; assay type: functional, cell-based
T1 sequence (P35396 whole entry): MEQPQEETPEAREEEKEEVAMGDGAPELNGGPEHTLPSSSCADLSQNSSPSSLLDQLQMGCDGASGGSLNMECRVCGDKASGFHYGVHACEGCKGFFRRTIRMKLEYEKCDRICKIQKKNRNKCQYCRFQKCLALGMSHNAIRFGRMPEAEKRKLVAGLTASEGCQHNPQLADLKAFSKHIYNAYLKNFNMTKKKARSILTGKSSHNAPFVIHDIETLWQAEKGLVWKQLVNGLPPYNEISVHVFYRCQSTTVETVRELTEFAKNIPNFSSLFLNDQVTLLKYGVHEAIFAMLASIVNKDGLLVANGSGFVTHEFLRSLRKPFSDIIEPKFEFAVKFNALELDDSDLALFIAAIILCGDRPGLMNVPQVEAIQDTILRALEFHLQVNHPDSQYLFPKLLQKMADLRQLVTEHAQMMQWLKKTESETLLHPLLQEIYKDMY

[2] = target: T2, Peroxisome proliferator-activated receptor alpha (Mus musculus, UniProt P23204); assay: Compound was tested for its agonist activity against murine Peroxisome proliferator activated receptor alpha-Gal4 chimeric receptor transfected CV-1 cells; assay type: functional, cell-based
T2 sequence (P23204 whole entry): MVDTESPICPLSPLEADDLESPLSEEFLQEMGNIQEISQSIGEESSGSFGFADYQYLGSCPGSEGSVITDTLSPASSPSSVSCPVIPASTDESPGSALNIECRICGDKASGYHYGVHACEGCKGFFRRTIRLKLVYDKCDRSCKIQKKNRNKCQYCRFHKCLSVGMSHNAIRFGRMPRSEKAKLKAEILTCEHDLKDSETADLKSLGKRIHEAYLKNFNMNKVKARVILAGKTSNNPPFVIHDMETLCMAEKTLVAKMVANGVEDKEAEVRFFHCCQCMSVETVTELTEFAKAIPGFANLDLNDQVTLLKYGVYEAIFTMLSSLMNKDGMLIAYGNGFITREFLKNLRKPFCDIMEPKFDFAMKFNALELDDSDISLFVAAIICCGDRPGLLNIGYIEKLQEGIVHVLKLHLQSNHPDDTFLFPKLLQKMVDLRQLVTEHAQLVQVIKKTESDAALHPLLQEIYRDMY
Procedure, shortened: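 PPAR-GAL4 chimeric receptor transiently transfected into CV-1 cells; reporter activity read after compound exposure, with concentrations tested up to 300 µM.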

[3] = target: T3, Peroxisome proliferator-activated receptor gamma (Mus musculus, UniProt P37238); assay: Compound was tested for its agonist activity against murine Peroxisome proliferator activated receptor gamma-Gal4 chimeric receptor in transfected CV-1 cells; assay type: functional, cell-based
T3 sequence (P37238 whole entry): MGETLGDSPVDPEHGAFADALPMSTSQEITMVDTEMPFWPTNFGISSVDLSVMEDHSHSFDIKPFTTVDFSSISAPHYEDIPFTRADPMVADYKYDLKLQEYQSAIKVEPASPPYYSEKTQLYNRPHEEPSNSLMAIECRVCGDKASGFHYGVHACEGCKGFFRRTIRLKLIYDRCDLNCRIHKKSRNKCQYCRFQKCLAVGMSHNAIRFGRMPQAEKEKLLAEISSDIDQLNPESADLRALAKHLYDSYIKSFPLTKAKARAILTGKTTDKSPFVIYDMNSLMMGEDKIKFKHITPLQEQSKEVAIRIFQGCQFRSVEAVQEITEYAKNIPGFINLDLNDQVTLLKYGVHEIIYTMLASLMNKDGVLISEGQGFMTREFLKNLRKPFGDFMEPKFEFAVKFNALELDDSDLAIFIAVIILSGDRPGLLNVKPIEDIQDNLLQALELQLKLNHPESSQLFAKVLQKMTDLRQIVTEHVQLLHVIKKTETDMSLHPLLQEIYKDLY

[4] = target: T4, Peroxisome proliferator-activated receptor delta (Homo sapiens, UniProt Q03181); assay: Compound was tested for agonist activity on human Peroxisome proliferator activated receptor delta-GAL4 chimeric receptor in transfected CV-1 cells; assay type: functional, cell-based
T4 sequence (Q03181 whole entry): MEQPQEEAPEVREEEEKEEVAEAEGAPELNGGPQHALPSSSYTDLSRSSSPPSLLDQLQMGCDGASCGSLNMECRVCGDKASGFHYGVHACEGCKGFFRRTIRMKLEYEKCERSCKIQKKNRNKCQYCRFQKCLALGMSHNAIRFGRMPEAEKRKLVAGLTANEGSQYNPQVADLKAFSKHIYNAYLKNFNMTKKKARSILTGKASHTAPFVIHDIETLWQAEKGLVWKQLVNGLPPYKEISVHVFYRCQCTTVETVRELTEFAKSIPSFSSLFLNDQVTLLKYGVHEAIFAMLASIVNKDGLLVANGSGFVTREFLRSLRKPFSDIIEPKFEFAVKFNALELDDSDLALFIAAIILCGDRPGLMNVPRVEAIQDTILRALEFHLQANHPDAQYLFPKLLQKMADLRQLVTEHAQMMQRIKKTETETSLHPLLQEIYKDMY

[5] = organism: Rattus norvegicus; assay: Minimum effective dose producing a 40-60% decrease in serum TLDL cholesterol in rats relative to vehicle -treated controls; assay type: functional; conditions: read-out: MED
[6] = target: T5, Peroxisome proliferator-activated receptor gamma (Homo sapiens, UniProt P37231)
T5 sequence (P37231 whole entry): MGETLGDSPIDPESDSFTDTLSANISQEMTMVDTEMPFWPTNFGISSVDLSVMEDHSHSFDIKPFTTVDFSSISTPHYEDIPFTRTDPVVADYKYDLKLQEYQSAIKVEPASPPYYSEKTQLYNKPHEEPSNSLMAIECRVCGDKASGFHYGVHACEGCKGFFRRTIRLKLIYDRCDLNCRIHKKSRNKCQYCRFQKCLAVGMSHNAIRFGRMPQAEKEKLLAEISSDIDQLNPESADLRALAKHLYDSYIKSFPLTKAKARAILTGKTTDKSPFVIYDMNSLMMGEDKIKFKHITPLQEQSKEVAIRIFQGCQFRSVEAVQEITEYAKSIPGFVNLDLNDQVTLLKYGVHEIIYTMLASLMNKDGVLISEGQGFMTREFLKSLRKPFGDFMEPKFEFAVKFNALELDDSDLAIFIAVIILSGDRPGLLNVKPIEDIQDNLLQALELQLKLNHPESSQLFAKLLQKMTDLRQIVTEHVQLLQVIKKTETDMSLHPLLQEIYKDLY

[7] = target: T6, Peroxisome proliferator-activated receptor alpha (Homo sapiens, UniProt Q07869)
T6 sequence (Q07869 whole entry): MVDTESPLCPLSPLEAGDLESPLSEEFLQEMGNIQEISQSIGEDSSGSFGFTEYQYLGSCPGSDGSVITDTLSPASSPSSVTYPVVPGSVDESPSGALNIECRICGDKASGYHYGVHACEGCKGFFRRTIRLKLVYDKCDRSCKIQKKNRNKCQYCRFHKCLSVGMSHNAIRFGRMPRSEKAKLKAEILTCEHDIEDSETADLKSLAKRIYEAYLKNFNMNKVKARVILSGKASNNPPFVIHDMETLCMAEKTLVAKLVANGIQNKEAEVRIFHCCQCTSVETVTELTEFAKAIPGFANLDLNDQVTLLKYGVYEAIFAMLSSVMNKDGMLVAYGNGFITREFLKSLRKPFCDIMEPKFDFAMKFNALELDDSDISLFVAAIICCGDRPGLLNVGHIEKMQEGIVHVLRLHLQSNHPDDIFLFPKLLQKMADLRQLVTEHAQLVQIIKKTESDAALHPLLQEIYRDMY

[8] = target: T1, Peroxisome proliferator-activated receptor delta; assay: Compound was tested for its agonist activity against murine Peroxisome proliferator activated receptor delta-GAL4 chimeric receptor in transfected CV-1 cells; IA = Inactive; assay type: functional, cell-based
[9] = target: T4, Peroxisome proliferator-activated receptor delta; assay: Compound was tested for agonist activity on human Peroxisome proliferator activated receptor delta-GAL4 chimeric receptor in transfected CV-1 cells; IA = Inactive; assay type: functional, cell-based

Compound	EC50 [1]	EC50 [2]	EC50 [3]	EC50 [4]	minimal effective dose [5]	EC50 [6]	EC50 [7]	EC50 [8]	EC50 [9]
CC(C)(Oc1ccc(CCN(C(=O)Nc2ccc(F)cc2F)C2CCCCCC2)cc1)C(=O)O	1400 nM	120 nM	12 nM	790 nM	1 mg/kg	6 nM			
CCCCCCCN(CCc1ccc(OC(C)(C)C(=O)O)cc1)C(=O)Nc1ccc(F)cc1F	3200 nM	10 nM	400 nM		0.1 mg/kg	200 nM	790 nM		
CC(C)(Oc1ccc(CCN(CCCCCC2CCCCC2)C(=O)Nc2ccc(F)cc2)cc1)C(=O)O	23000 nM	53 nM	1000 nM		1 mg/kg	1600 nM	150 nM		
CCCCCCCN(CCc1ccc(OC(C)(C)C(=O)O)cc1)C(=O)Nc1ccc(F)cc1	5500 nM	33 nM	870 nM	3100 nM	0.1 mg/kg	280 nM	410 nM		
CC(C)(Oc1ccc(CCNC(=O)c2ccc(Cl)cc2)cc1)C(=O)O [BEZAFIBRATE]	110000 nM	90000 nM	55000 nM	20000 nM	50 mg/kg	60000 nM			
CC(C)(Oc1ccc(Cl)cc1)C(=O)O [CLOFIBRIC ACID]		50000 nM	> 300000 nM			> 300000 nM	55000 nM	Not Active	Not Active
CC(C)(Oc1ccc(C(=O)c2ccc(Cl)cc2)cc1)C(=O)O [FENOFIBRIC ACID]			250000 nM		50 mg/kg			Not Active	Not Active
CCCCCCCN(CCc1ccc(SC(C)(C)C(=O)O)cc1)C(=O)Nc1ccc(F)cc1F [GSK-9578]	2600 nM	5 nM	1500 nM	1400 nM	0.2 mg/kg				
